Measurements as given in ChEMBL document CHEMBL1795311, “Synthesis, antiproliferative activity, and mechanism of action of a series of 2-{[(2E)-3-phenylprop-2-enoyl]amino}benzamides” (Eur J Med Chem, 2011).
pIC50: −log10 of the molar value.

How the values were obtained:
[1] = test system: M14; assay: Growth inhibition of human M14 cells after 48 hrs by SRB assay; format: functional; settings: M14, 48 h
In short: (§1)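 NCI DTP panel cells grown in RPMI 1640 with 5% FBS and 2 mM L-glutamine, preincubated 24 h, then given five concentrations (10-fold or ½-log dilutions from DMSO stock) for 48 h at 37 °C. Cells fixed with TCA, stained with SRB, absorbance read at 515 nm, with time-zero plates as reference.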

[2] = test system: UACC-257; assay: Growth inhibition of human UACC257 cells after 48 hrs by SRB assay; format: functional; settings: UACC-257, 48 h
In short: (§2)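 Run by the NCI Developmental Therapeutics Program: cells in RPMI 1640 with 5% FBS and 2 mM L-glutamine, plated at 5000–40,000 cells/well and grown 24 h before dosing. Drug (DMSO stock) given at five concentrations for 48 h at 37 °C, 5% CO2. Adherent cells fixed with cold TCA, stained with 0.4% SRB and read at 515 nm. GI50, TGI and LC50 taken from the time-zero, control and treated absorbances.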

[3] = test system: A549; assay: Growth inhibition of human A549 cells after 48 hrs by SRB assay; format: functional; settings: A549, 48 h; in short: as §1
[4] = test system: HCC 2998; assay: Growth inhibition of human HCC2998 cells after 48 hrs by SRB assay; format: functional; settings: HCC 2998, 48 h; in short: as §1
[5] = test system: MDA-MB-435; assay: Growth inhibition of human MDA-MB-435 cells after 48 hrs by SRB assay; format: functional; settings: MDA-MB-435, 48 h; in short: as §1
[6] = test system: IGROV-1; assay: Growth inhibition of human IGROV1 cells after 48 hrs by SRB assay; format: functional; settings: IGROV-1, 48 h; in short: as §1
[7] = test system: UO-31; assay: Growth inhibition of human UO31 cells after 48 hrs by SRB assay; format: functional; settings: UO-31, 48 h; in short: as §2
[8] = test system: OVCAR-8; assay: Growth inhibition of human OVCAR8 cells after 48 hrs by SRB assay; format: functional; settings: OVCAR-8, 48 h; in short: as §1
[9] = test system: PC-3; assay: Growth inhibition of human PC3 cells after 48 hrs by SRB assay; format: functional; settings: PC-3, 48 h; in short: as §1
[10] = test system: A498; assay: Growth inhibition of human A498 cells after 48 hrs by SRB assay; format: functional; settings: A498, 48 h; in short: as §1
[11] = test system: UACC-62; assay: Growth inhibition of human UACC62 cells after 48 hrs by SRB assay; format: functional; settings: UACC-62, 48 h; in short: as §2
[12] = test system: K562; assay: Antiproliferative activity against human K562 cells at 10 uM after 48 hrs by trypan blue assay; format: functional; settings: K562, 48 h, read-out: GI
[13] = test system: SNB-75; assay: Growth inhibition of human SNB75 cells after 48 hrs by SRB assay; format: functional; settings: SNB-75, 48 h; in short: as §2
[14] = test system: SK-MEL-5; assay: Growth inhibition of human SK-MEL-5 cells after 48 hrs by SRB assay; format: functional; settings: SK-MEL-5, 48 h; in short: as §2
[15] = test system: SNB-19; assay: Growth inhibition of human SNB19 cells after 48 hrs by SRB assay; format: functional; settings: SNB-19, 48 h; in short: as §2
[16] = test system: U-251; assay: Growth inhibition of human U251 cells after 48 hrs by SRB assay; format: functional; settings: U-251, 48 h; in short: as §2
[17] = test system: K562; assay: Growth inhibition of human K562 cells after 48 hrs by trypan blue assay; format: functional, cell-based; settings: K562, 48 h
[18] = test system: COLO 205; assay: Growth inhibition of human COLO205 cells after 48 hrs by SRB assay; format: functional; settings: COLO 205, 48 h; in short: as §1
[19] = test system: NCI-H23; assay: Growth inhibition of human NCI-H23 cells after 48 hrs by SRB assay; format: functional; settings: NCI-H23, 48 h; in short: as §1
[20] = test system: OVCAR-3; assay: Growth inhibition of human OVCAR3 cells after 48 hrs by SRB assay; format: functional; settings: OVCAR-3, 48 h; in short: as §1
[21] = test system: CCRF-CEM; assay: Growth inhibition of human CCRF-CEM cells after 48 hrs by SRB assay; format: functional; in short: as §1
[22] = test system: SF-268; assay: Growth inhibition of human SF268 cells after 48 hrs by SRB assay; format: functional; settings: SF-268, 48 h; in short: as §1
[23] = test system: ACHN; assay: Growth inhibition of human ACHN cells after 48 hrs by SRB assay; format: functional; in short: as §1
[24] = test system: NCI/ADR-RES; assay: Growth inhibition of human NCI/ADR-RES cells after 48 hrs by SRB assay; format: functional; in short: as §1
[25] = test system: SK-MEL-2; assay: Growth inhibition of human SK-MEL-2 cells after 48 hrs by SRB assay; format: functional; settings: SK-MEL-2, 48 h; in short: as §2
[26] = test system: NCI-H460; assay: Growth inhibition of human NCI-H460 cells after 48 hrs by SRB assay; format: functional; settings: NCI-H460, 48 h; in short: as §1
[27] = test system: SN12C; assay: Growth inhibition of human SN12C cells after 48 hrs by SRB assay; format: functional; in short: as §2
[28] = test system: NCI-H522; assay: Growth inhibition of human NCI-H522 cells after 48 hrs by SRB assay; format: functional; settings: NCI-H522, 48 h; in short: as §1
[29] = test system: HCT-116; assay: Growth inhibition of human HCT116 cells after 48 hrs by SRB assay; format: functional; settings: HCT-116, 48 h; in short: as §1
[30] = test system: NCI-H226; assay: Growth inhibition of human NCI-H226 cells after 48 hrs by SRB assay; format: functional; settings: NCI-H226, 48 h; in short: as §1
[31] = test system: BT-549; assay: Growth inhibition of human BT549 cells after 48 hrs by SRB assay; format: functional; settings: BT-549, 48 h; in short: as §1
[32] = test system: OVCAR-4; assay: Growth inhibition of human OVCAR4 cells after 48 hrs by SRB assay; format: functional; settings: OVCAR-4, 48 h; in short: as §1
[33] = test system: LOX IMVI; assay: Growth inhibition of human LOXIMVI cells after 48 hrs by SRB assay; format: functional; in short: as §1
[34] = test system: MDA-MB-468; assay: Growth inhibition of human MDA-MB-468 cells after 48 hrs by SRB assay; format: functional; settings: MDA-MB-468, 48 h; in short: as §1
[35] = test system: T47D; assay: Growth inhibition of human T47D cells after 48 hrs by SRB assay; format: functional; in short: as §2
[36] = test system: K562; assay: Growth inhibition of human K562 cells after 48 hrs by SRB assay; format: functional; settings: K562, 48 h; in short: as §1
[37] = test system: MCF7; assay: Growth inhibition of human MCF7 cells after 48 hrs by SRB assay; format: functional; settings: MCF7, 48 h; in short: as §1
[38] = test system: HCT-15; assay: Growth inhibition of human HCT15 cells after 48 hrs by SRB assay; format: functional; settings: HCT-15, 48 h; in short: as §1
[39] = test system: HOP-62; assay: Growth inhibition of human HOP62 cells after 48 hrs by SRB assay; format: functional; settings: HOP-62, 48 h; in short: as §1
[40] = Growth inhibition of human Hs 578T cells after 48 hrs by SRB assay; format: functional; in short: as §1
[41] = test system: SK-MEL-28; assay: Growth inhibition of human SK-MEL-28 cells after 48 hrs by SRB assay; format: functional; settings: SK-MEL-28, 48 h; in short: as §2
[42] = test system: Malme-3M; assay: Growth inhibition of human MALME-3M cells after 48 hrs by SRB assay; format: functional; in short: as §1
[43] = test system: SK-OV-3; assay: Growth inhibition of human SKOV3 cells after 48 hrs by SRB assay; format: functional; settings: SK-OV-3, 48 h; in short: as §2
[44] = test system: OVCAR-5; assay: Growth inhibition of human OVCAR5 cells after 48 hrs by SRB assay; format: functional; settings: OVCAR-5, 48 h; in short: as §1
[45] = test system: SF-295; assay: Growth inhibition of human SF295 cells after 48 hrs by SRB assay; format: functional; settings: SF-295, 48 h; in short: as §1
[46] = test system: HT-29; assay: Growth inhibition of human HT-29 cells after 48 hrs by SRB assay; format: functional; settings: HT-29, 48 h; in short: as §1
[47] = test system: 786-0; assay: Growth inhibition of human 786-0 cells after 48 hrs by SRB assay; format: functional; settings: 786-0, 48 h; in short: as §1
[48] = test system: TK-10; assay: Growth inhibition of human TK10 cells after 48 hrs by SRB assay; format: functional; settings: TK-10, 48 h; in short: as §2
[49] = test system: EKVX; assay: Growth inhibition of human EKVX cells after 48 hrs by SRB assay; format: functional; in short: as §1
[50] = test system: SW-620; assay: Growth inhibition of human SW620 cells after 48 hrs by SRB assay; format: functional; settings: SW-620, 48 h; in short: as §2
[51] = test system: MDA-MB-231; assay: Growth inhibition of human MDA-MB-231 cells after 48 hrs by SRB assay; format: functional; settings: MDA-MB-231, 48 h; in short: as §1
[52] = test system: HOP-92; assay: Growth inhibition of human HOP92 cells after 48 hrs by SRB assay; format: functional; settings: HOP-92, 48 h; in short: as §1
[53] = test system: KM12; assay: Growth inhibition of human KM12 cells after 48 hrs by SRB assay; format: functional; settings: KM12, 48 h; in short: as §1
[54] = test system: HL-60; assay: Growth inhibition of human HL60 cells after 48 hrs by SRB assay; format: functional; settings: HL-60, 48 h; in short: as §1
[55] = test system: MOLT-4; assay: Growth inhibition of human MOLT4 cells after 48 hrs by SRB assay; format: functional; settings: MOLT-4, 48 h; in short: as §1
[56] = test system: DU-145; assay: Growth inhibition of human DU145 cells after 48 hrs by SRB assay; format: functional; settings: DU-145, 48 h; in short: as §1
[57] = test system: SF-539; assay: Growth inhibition of human SF539 cells after 48 hrs by SRB assay; format: functional; settings: SF-539, 48 h; in short: as §1
[58] = test system: CAKI-1; assay: Growth inhibition of human Caki1 cells after 48 hrs by SRB assay; format: functional; settings: CAKI-1, 48 h; in short: as §1

GI50 [3]: 5.81 µM
GI50 [4]: 6.45 µM
GI50 [5]: 0.66 µM
GI50 [8]: 7.49 µM
GI50 [9]: 3.97 µM
GI50 [14]: 1.01 µM
GI50 [16]: 4.13 µM
pIC50 [17]: 5.26
GI50 [18]: 1.84 µM
GI50 [19]: 3.38 µM
GI50 [20]: 2.18 µM
GI50 [21]: 2.36 µM
GI50 [23]: 13.5 µM
GI50 [25]: 4.75 µM
GI50 [26]: 3.59 µM
GI50 [28]: 2.83 µM
GI50 [29]: 3.2 µM
GI50 [30]: 7.28 µM
GI50 [31]: 4.88 µM
GI50 [32]: 11.4 µM
GI50 [34]: 3.12 µM
GI50 [35]: 4.2 µM
GI50 [36]: 1.11 µM
GI50 [37]: 3.48 µM
GI50 [38]: 3.77 µM
GI50 [41]: 5.24 µM
GI50 [43]: 2.79 µM
GI50 [44]: 8.2 µM
GI50 [46]: 2.31 µM
GI50 [47]: 4 µM
GI50 [50]: 3.3 µM
GI50 [51]: 7.26 µM
GI50 [54]: 1.77 µM
GI50 [55]: 3.56 µM
GI50 [56]: 3.66 µM
SMILES: Cc1ccc(NC(=O)/C=C/c2ccccc2)c(C(N)=O)c1
GI50 [1]: 2.35 µM
GI50 [2]: 17 µM
GI50 [6]: 4.37 µM
GI50 [7]: 9.62 µM
GI50 [10]: 5.56 µM
GI50 [11]: 3.77 µM
inhibition of growth at 10 µM [12]: 65.4%
GI50 [13]: 3.18 µM
GI50 [15]: 5.69 µM
GI50 [22]: 10.9 µM
GI50 [24]: 2.79 µM
GI50 [27]: 9.63 µM
GI50 [33]: 7.65 µM
GI50 [39]: 7.74 µM
GI50 [40]: 1.94 µM
GI50 [42]: 7.59 µM
GI50 [45]: 3.14 µM
GI50 [48]: 25.8 µM
GI50 [49]: 5.18 µM
GI50 [52]: 11.4 µM
GI50 [53]: 2.94 µM
GI50 [57]: 2.05 µM
GI50 [58]: 8.92 µM
